Laboratory results from ChEMBL document CHEMBL1949660 (Bioorg Med Chem Lett, 2012).

Assays:
[1] = target: Sodium-dependent dopamine transporter (Homo sapiens) (UniProt Q01959); experiment: Inhibition of DAT at 10 uM
[2] = Oral bioavailability in rat at 5 mg/kg; assay type: ADME, organism-based; conditions: in vivo
Procedure, shortened: (§1)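 Rat PK: iv dose with vehicle 3% DMSO, 30% solutol, 67% phosphate buffered saline. Oral 5 mg/kg dose with vehicle 50% Tween 80, 40% propylene carbonate, 10% propylene glycol.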

[3] = target: T1, Histamine H3 receptor (Homo sapiens, UniProt Q9Y5N1); experiment: Displacement of [3H]NAMH from human histamine H3 receptor expressed in CHO cells; assay type: cell-based
Procedure, shortened: (§2)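 Radioligand displacement of [³H]NAMH from membranes isolated from CHO cells transfected with cloned human H₃ or rat H₃ receptors.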

[4] = Drug uptake in rat brain at 5 mg/kg, po measured after 6 hrs; assay type: ADME, organism-based; design: dose 5 mg/kg, route oral; conditions: read-out: Drug uptake
Procedure, shortened: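 Rats given 5 mg/kg po in 50% Tween 80, 40% propylene carbonate, 10% propylene glycol. Brain concentration determined 6 h after dosing.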

[5] = target: Cytochrome P450 2C9 (Homo sapiens, UniProt P11712); experiment: Inhibition of CYP2C9; assay type: ADME
[6] = target: T1, Histamine H3 receptor; experiment: Inverse agonist activity at human histamine H3 receptor assessed as inhibition of R-alpha-methylhistamine-induced [35S]GTPgammaS binding; assay type: functional
[7] = Apparent permeability across human Caco2 cells; assay type: ADME, cell-based; conditions: Caco-2
[8] = Half life in rat liver microsomes; assay type: ADME, Microsome
[9] = Half life in human liver microsomes; assay type: ADME, Microsome
[10] = target: Cytochrome P450 2C19 (Homo sapiens, UniProt P33261); experiment: Inhibition of CYP2C19; assay type: ADME
[11] = Half life in rat at 1 mg/kg, iv; assay type: ADME, organism-based; design: dose 1 mg/kg, route intravenous; conditions: in vivo; procedure, shortened: as §1
[12] = Aqueous solubility of the compound at pH 7.4; assay type: physicochemical; conditions: aqueous medium
[13] = Ratio drug uptake in brain to plasma of rat at 10 mg/kg, ip measured after 6 hrs; assay type: ADME, organism-based; design: dose 10 mg/kg, route intraperitoneal; conditions: read-out: BPR
[14] = target: Histamine H4 receptor (Homo sapiens) (UniProt Q9H3N8); experiment: Inhibition of human histamine H4 receptor at 10 uM
[15] = Half life in monkey liver microsomes; assay type: ADME, Macaca mulatta, Microsome; conditions: rhesus monkey
[16] = Half life in dog liver microsomes; assay type: ADME, Canis lupus familiaris, Microsome
[17] = Clearance in rat at 1 mg/kg, iv; assay type: ADME, organism-based; design: dose 1 mg/kg, route intravenous; conditions: in vivo; procedure, shortened: as §1
[18] = target: T2, Cytochrome P450 1A2 (Homo sapiens, UniProt P05177); experiment: Inhibition of CYP1A2; assay type: ADME
T2 sequence (P05177 whole entry): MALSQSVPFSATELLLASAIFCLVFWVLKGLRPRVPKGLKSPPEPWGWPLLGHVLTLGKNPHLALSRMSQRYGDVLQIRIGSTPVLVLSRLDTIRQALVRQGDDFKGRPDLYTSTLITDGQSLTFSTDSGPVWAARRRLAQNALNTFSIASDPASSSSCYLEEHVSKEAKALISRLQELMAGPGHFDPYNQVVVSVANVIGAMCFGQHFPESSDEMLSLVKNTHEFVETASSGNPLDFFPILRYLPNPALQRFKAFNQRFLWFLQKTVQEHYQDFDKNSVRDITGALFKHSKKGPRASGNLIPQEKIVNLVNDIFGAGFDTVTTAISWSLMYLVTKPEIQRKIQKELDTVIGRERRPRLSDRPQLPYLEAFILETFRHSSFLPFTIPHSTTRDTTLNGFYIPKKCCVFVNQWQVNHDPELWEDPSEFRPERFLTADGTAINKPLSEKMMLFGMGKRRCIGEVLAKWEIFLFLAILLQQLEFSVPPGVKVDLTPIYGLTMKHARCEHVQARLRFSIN

[19] = target: Voltage-gated inwardly rectifying potassium channel KCNH2 (Homo sapiens, UniProt Q12809); experiment: Inhibition of human Erg by patch clamp assay
[20] = Cmax in rat at 5 mg/kg, po; assay type: ADME, organism-based; design: dose 5 mg/kg, route oral; conditions: in vivo
[21] = target: Histamine H3 receptor (Rattus norvegicus, UniProt Q9QYN8); experiment: Displacement of [3H]NAMH from rat histamine H3 receptor expressed in CHO cells; assay type: cell-based; procedure, shortened: as §2
[22] = Volume of distribution in rat at 1 mg/kg, iv; assay type: ADME, organism-based; design: dose 1 mg/kg, route intravenous; conditions: in vivo; procedure, shortened: as §1
[23] = target: Cytochrome P450 3A4 (Homo sapiens, UniProt P08684); experiment: Inhibition of CYP3A4; assay type: ADME
[24] = target: Histamine H1 receptor (Homo sapiens) (UniProt P35367); experiment: Inhibition of human histamine H1 receptor at 10 uM
[25] = target: Histamine H2 receptor (Homo sapiens) (UniProt P25021); experiment: Inhibition of human histamine H2 receptor at 10 uM
[26] = Aqueous solubility of the compound at pH 2; assay type: physicochemical; conditions: aqueous medium
[27] = target: Cytochrome P450 2D6 (Homo sapiens, UniProt P10635); experiment: Inhibition of CYP2D6; assay type: ADME

Histamine H3 receptor (Rattus norvegicus, UniProt Q9QYN8), sequence (Q9QYN8 whole entry): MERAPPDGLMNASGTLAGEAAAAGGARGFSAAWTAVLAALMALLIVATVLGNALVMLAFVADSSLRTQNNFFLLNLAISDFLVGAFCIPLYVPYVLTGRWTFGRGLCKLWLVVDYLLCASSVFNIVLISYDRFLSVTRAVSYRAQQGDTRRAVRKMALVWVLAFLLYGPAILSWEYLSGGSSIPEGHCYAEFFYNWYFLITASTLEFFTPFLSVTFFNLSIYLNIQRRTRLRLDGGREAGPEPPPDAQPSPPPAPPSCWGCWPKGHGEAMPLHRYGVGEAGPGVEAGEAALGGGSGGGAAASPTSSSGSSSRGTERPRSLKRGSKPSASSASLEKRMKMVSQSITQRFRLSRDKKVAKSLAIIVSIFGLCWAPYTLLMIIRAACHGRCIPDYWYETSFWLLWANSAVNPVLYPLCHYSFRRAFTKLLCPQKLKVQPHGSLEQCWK
T1 sequence (Q9Y5N1 whole entry): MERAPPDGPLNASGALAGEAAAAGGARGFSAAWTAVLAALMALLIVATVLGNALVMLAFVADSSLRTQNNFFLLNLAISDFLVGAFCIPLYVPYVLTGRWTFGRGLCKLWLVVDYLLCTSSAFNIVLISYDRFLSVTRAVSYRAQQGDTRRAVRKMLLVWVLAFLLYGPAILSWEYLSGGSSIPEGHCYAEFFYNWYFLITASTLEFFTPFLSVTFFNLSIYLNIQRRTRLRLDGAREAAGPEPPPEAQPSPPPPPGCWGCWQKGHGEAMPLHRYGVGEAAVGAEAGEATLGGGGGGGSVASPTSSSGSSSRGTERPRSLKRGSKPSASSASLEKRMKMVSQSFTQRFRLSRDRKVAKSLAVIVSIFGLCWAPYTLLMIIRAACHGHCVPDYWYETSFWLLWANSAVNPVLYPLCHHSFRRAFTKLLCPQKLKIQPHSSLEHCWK
Voltage-gated inwardly rectifying potassium channel KCNH2, sequence (Q12809 whole entry): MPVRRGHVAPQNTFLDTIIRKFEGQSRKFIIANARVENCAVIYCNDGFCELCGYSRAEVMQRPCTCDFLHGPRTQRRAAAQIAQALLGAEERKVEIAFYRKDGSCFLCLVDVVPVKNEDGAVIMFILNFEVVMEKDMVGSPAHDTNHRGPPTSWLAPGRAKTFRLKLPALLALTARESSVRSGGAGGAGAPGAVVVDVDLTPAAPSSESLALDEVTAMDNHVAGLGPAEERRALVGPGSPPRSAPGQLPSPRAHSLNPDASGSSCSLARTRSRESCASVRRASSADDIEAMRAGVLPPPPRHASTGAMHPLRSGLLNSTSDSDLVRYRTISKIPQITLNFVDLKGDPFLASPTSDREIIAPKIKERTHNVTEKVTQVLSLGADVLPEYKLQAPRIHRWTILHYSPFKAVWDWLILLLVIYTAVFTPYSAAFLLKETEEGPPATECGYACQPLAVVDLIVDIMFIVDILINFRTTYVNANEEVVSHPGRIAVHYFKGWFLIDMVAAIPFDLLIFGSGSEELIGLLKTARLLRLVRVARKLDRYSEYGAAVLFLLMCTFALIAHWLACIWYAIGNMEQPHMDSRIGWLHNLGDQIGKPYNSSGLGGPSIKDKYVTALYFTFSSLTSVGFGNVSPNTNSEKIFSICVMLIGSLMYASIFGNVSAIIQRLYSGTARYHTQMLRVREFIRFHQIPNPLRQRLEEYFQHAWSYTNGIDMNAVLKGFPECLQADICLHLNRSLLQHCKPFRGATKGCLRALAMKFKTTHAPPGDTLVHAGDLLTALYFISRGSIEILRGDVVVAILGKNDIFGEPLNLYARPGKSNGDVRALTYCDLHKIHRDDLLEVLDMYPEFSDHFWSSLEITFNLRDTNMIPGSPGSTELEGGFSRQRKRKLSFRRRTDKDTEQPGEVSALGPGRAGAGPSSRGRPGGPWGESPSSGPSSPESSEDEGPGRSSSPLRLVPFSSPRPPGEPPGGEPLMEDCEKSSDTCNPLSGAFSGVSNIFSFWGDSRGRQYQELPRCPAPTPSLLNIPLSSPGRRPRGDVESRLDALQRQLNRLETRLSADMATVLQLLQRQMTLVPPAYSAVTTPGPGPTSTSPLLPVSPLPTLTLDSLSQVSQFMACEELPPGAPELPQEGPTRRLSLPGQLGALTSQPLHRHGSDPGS
Sodium-dependent dopamine transporter (Homo sapiens), sequence (Q01959 whole entry): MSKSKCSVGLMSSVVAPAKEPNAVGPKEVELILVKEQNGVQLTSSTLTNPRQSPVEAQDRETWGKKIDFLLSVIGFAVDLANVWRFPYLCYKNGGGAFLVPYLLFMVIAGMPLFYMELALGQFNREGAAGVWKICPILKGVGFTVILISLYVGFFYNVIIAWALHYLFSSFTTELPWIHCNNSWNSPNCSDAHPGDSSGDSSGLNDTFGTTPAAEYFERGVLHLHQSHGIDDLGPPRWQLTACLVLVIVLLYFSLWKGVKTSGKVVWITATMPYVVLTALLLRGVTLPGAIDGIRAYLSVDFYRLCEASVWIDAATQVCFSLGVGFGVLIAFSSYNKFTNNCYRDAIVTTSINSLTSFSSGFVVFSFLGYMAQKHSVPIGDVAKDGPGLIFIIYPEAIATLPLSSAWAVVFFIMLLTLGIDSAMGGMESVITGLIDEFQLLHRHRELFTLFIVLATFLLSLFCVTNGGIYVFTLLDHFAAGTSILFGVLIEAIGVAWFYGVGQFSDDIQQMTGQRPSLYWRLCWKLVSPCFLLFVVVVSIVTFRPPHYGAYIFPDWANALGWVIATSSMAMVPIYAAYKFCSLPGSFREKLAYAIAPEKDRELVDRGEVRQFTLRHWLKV
Histamine H1 receptor (Homo sapiens), sequence (P35367 whole entry): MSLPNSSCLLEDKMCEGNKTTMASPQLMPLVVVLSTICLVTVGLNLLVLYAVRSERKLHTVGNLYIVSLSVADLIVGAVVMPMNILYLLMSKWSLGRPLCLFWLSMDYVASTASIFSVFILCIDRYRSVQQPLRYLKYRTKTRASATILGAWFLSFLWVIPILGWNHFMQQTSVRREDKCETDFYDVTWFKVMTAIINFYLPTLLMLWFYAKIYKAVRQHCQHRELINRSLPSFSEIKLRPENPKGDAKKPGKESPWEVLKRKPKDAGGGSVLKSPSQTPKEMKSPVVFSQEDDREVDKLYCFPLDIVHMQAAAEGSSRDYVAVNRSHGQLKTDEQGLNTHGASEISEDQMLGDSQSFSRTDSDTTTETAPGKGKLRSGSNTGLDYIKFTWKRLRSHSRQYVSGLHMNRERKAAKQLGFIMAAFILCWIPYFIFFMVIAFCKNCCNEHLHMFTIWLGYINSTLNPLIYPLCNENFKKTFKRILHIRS
Histamine H2 receptor (Homo sapiens), sequence (P25021 whole entry): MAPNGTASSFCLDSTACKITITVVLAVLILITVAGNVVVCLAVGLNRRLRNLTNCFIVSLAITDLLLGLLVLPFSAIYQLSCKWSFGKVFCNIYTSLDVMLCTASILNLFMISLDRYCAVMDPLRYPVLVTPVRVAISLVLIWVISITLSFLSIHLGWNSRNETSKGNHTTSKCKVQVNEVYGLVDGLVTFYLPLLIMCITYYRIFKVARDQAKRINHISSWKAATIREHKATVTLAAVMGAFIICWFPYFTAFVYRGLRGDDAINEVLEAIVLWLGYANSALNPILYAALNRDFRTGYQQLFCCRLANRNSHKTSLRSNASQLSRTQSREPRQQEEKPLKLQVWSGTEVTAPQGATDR
Cytochrome P450 3A4, sequence (P08684 whole entry): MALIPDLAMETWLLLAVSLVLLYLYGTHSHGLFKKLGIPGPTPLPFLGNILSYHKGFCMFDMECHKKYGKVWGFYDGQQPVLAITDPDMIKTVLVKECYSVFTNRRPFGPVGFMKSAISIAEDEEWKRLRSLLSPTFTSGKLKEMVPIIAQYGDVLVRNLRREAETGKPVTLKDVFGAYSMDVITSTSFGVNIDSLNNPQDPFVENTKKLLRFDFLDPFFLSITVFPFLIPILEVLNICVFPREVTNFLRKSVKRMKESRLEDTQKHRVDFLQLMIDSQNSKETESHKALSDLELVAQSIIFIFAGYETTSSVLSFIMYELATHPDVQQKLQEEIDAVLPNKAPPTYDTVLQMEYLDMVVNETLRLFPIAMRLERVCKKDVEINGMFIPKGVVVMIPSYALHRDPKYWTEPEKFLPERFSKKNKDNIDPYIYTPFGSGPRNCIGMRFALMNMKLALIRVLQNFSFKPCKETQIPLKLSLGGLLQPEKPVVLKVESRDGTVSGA
Cytochrome P450 2C19, sequence (P33261 whole entry): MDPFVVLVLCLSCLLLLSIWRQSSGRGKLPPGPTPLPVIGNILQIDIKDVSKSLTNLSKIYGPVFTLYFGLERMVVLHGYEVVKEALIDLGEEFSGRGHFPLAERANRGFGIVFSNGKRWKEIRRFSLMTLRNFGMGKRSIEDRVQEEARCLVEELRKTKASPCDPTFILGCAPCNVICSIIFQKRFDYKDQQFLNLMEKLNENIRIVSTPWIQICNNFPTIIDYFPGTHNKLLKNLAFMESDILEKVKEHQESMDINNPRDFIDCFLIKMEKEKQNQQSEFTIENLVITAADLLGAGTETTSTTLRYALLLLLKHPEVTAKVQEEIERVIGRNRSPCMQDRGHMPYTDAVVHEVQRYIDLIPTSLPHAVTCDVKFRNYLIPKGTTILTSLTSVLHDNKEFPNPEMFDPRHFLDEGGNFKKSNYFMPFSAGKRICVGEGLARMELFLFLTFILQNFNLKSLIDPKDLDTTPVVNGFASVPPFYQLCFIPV
Histamine H4 receptor (Homo sapiens), sequence (Q9H3N8 whole entry): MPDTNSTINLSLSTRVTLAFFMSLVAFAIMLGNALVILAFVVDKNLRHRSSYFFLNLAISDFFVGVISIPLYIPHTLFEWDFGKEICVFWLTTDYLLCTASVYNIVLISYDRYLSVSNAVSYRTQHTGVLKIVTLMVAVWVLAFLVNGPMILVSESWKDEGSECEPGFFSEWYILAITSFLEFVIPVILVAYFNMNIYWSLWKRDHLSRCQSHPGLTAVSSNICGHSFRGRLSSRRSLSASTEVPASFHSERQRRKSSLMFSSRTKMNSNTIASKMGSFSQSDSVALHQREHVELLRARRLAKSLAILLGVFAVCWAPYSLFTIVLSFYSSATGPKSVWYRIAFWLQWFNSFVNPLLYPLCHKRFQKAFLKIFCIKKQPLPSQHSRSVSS

**Q.** What does the source list for O=c1ccc(-c2ccc(OC3CCN(C4CCC4)CC3)cc2)n[nH]1?
**A.** inhibition [1]: 63%; bioavailability [2]: 35%; Ki [3]: 0.0019 µM; concentration at 6 h [4]: 1.4 µM; IC50 [5]: > 30 µM; EC50 [6]: 0.0011 µM; Papp [7]: 165 nm/s; half-life [8]: > 0.667 h; half-life [9]: > 0.667 h; IC50 [10]: > 30 µM; half-life [11]: 2.3 h; solubility [12]: > 1 mg/mL; Kp at 6 h [13]: 1.9; inhibition [14]: < 10%; half-life [15]: > 0.667 h; half-life [16]: > 0.667 h; clearance [17]: 0.78 L/h/kg; IC50 [18]: > 30 µM; IC50 [19]: 8 µM; Cmax [20]: 0.441 µg/mL; Ki [21]: 0.0022 µM; Vd [22]: 2.5 L/kg; IC50 [23]: > 30 µM; inhibition [24]: < 10%; inhibition [25]: < 10%; solubility [26]: > 1 mg/mL; IC50 [27]: > 30 µM

**Q.** With Cn1nc(-c2ccc(OC3CCN(C4CCCC4)CC3)cc2)ccc1=O as the compound, how does the Ki [3] read?
**A.** 0.0027 µM

**Q.** For C[C@@H]1CC(=O)NN=C1c1ccc(OC2CCN(C3CCC3)CC2)cc1, which Ki [21] is on record?
**A.** 0.0096 µM

**Q.** Which Ki [3] does the source give for O=c1ccc(-c2ccc(OC3CCN(C4CCCC4)CC3)nc2)n[nH]1 here?
**A.** 0.026 µM

**Q.** And the Ki [21]?
**A.** 0.051 µM

**Q.** With O=c1ccc(-c2ccc(OC3CCN(C4CCC4)CC3)cc2)nn1-c1ccccn1 as the compound, how does the Ki [3] read?
**A.** 0.0098 µM

**Q.** And the Ki [21]?
**A.** 0.015 µM

**Q.** With CC1(C)CC(c2ccc(OC3CCN(C4CCC4)CC3)c(F)c2)=NNC1=O as the compound, how does the Ki [3] read?
**A.** 0.0071 µM

**Q.** And the Ki [21]?
**A.** 0.0072 µM

**Q.** With CC(C)N1CCC(Oc2ccc(-c3ccc(=O)[nH]n3)cn2)CC1 as the compound, how does the Ki [3] read?
**A.** 0.015 µM

**Q.** What about the Ki [21] of the same compound?
**A.** 0.101 µM

**Q.** Which results are given for O=c1ccc(-c2ccc(OC3CCN(C4CCC4)CC3)nc2)n[nH]1?
**A.** bioavailability [2]: 21%; Ki [3]: 0.0063 µM; IC50 [19]: 9 µM; Ki [21]: 0.019 µM

**Q.** With C[C@H]1CC(=O)NN=C1c1ccc(OC2CCN(C3CCC3)CC2)cc1 as the compound, how does the inhibition [1] read?
**A.** 13%

**Q.** What about the bioavailability [2] of the same compound?
**A.** 56%

**Q.** What about the half-life [11] of the same compound?
**A.** 4.4 h

**Q.** And the Kp at 6 h [13]?
**A.** 5.3

**Q.** What about the clearance [17] of the same compound?
**A.** 1.38 L/h/kg

**Q.** And the Cmax [20]?
**A.** 0.253 µg/mL

**Q.** What about the Ki [21] of the same compound?
**A.** 0.013 µM

**Q.** What about the Vd [22] of the same compound?
**A.** 7.6 L/kg

**Q.** For O=c1ccc(-c2ccc(OC3CCN(C4CCC4)CC3)nc2)nn1-c1ccccn1, which Ki [3] is on record?
**A.** 0.034 µM

**Q.** What about the Ki [21] of the same compound?
**A.** 0.082 µM
